H69AR growth 86K: growth inhibitors of human H69AR lung tumor cells | H69AR lung tumor viability, ATP luminescence, 72 h; active compounds read low | viability, % at 10 µM | 85,000 compounds, 6% hits;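 active = viability at or below 40%; inactive = viability above 40%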;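 also: multidrug resistant small cell line overexpressing MRP-1 efflux transporter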
Lung fibro prol: blocks proliferation of human lung fibroblasts. LL 47 human lung fibroblast viability, ATP luminescence; active compounds read low. viability, % at 10 µM. 85,000 compounds, 1.1% hits. AID 719;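 active = viability at or below 50% in the single dose screen; inactive = viability above 50%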;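 also: compound exposure lasted 72 h before the ATP readout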
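test system = LL 47 human lung fibroblasts | amount = 1,150 fibroblasts seeded per well | medium = 15% FBS in IMEM | times = overnight cell rest, 72 h compound treatment at 37 °C | measured by = CellTiter-Glo luminescence measuring cellular ATP | read-out = viability percentage against median untreated-cell control | benchmarks = cell-only wells, no compound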
bCat KO growth: beta-catenin-lacking colon tumor cell growth suppression; AID 818; viability, % at 10 µM; HCT116 beta-catenin knockout viability, CellTiter-Glo, 60 h; active compounds read low; 140,000 compounds, 1.5% hits;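 active = viability at or under a set limit, the compound median less 4 SD, cut at about 6% in these data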
HCT116 PTEN-null: suppresses growth of cells with PTEN deletion; HCT116 PTEN-null viability, CellTiter-Glo, 60 h; active compounds read low; viability, % at 10 µM; 140,000 compounds, 1.2% hits;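 active = viability at or below a set limit, 4 SD under the median of all tested compounds, cut at about 3.7% in these data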;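 also: PTEN knockout HCT116 line with beta catenin targeted HCT116 as companion control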
HUVEC prolif 384: blocks proliferation of human endothelial cells. HUVEC proliferation, CellTiter-Glo luminescence, 72 h; active compounds read low. viability, % at 10 µM (by protocol). 86,000 compounds, 1.1% hits;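 active = viability at or below 30%; inactive = viability above 30%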
Each line names hits and unclear results; the compound was inactive in the other large screens. Many of the other results were omitted from the sample, so hits are more common in it than they were.

C/C(=N\O)c1ccc2c3ccccc3n(C)c2c1	HUVEC prolif 384 24.4
CC1CCCCN1S(=O)(=O)c1ccc(NC(=O)CSc2nnnn2C)cc1 (stereo not drawn)	none
COC(=O)c1c(NC(=O)c2nc3ccccc3s2)sc2c1CCN(C(C)=O)C2	Lung fibro prol 3.4, HUVEC prolif 384 4.2
N#Cc1cc(-c2ccc(Cl)cc2)cn(Cc2c(Cl)cccc2Cl)c1=O	none (no result: H69AR growth 86K, Lung fibro prol, HUVEC prolif 384)
Cc1ccc(C(=O)Oc2oc(-c3ccco3)nc2C=Nc2ccc(Cl)cc2)cc1	none
CC(=O)Nc1ccc(NC(=O)c2cc(C)nn2-c2ccccc2)cc1	none
COc1ccc2nc(NC(=O)CSc3nc4ccccc4o3)sc2c1	H69AR growth 86K 7.1
Cc1nnc2sc(-c3ccc(NC(=O)c4ccc(-c5ccc(Br)cc5)o4)cc3)nn12	H69AR growth 86K 21 (no result: bCat KO growth, HCT116 PTEN-null)
CS(=O)(=O)N1CCC(C(=O)N2CCC(Cc3ccccc3)CC2)CC1	none
CCOC(=O)Nc1sc(C)c(C)c1C(N)=O	none (no result: H69AR growth 86K, Lung fibro prol, HUVEC prolif 384)
C=CCn1c(SCc2csc(C)n2)nc2sc3c(c2c1=O)CCC(C)C3 (stereo not drawn)	H69AR growth 86K 31
Cc1noc(C)c1C(=O)Nc1sc(C)c(-c2ccccc2)c1C#N	H69AR growth 86K 32
CCOC(=O)C1CCN(CC(O)COc2ccc(C(C)(C)CC)cc2)CC1 (stereo not drawn)	H69AR growth 86K 26
CN1CCN(c2cc3c(c4c2[nH]c2ccccc24)C(=O)CC(C)(C)C3)CC1	H69AR growth 86K 0.9, Lung fibro prol 19, bCat KO growth 1.4, HCT116 PTEN-null 1.8, HUVEC prolif 384 3.3
Cc1cc(=O)oc(C)c1C(=O)OCC(=O)c1ccc(Cl)cc1	none
CC(=O)N1CCN2C(=O)C1CCCC(=O)c1cc(C)ccc12 (stereo not drawn)	none
Cc1nc(NCc2ccco2)c2c(C)c(C)sc2n1	H69AR growth 86K 34, Lung fibro prol 27, bCat KO growth 1.7, HCT116 PTEN-null 2.2, HUVEC prolif 384 3.5
CCOc1cc(C(=O)N/N=C/C(Br)=C/c2ccccc2)cc(OCC)c1OCC	HCT116 PTEN-null 2.3 (no result: H69AR growth 86K, Lung fibro prol, HUVEC prolif 384)
COc1ccc(-c2nnc(Nc3nc4c(OC)cccc4s3)o2)c(OC)c1	H69AR growth 86K 33, bCat KO growth 3.7, HUVEC prolif 384 20
O=C(CC1c2ccccc2Oc2ccccc21)N1CCN(c2ccccn2)CC1	H69AR growth 86K 38.4
C=CCc1ccccc1OCC(O)CN1CCN(CCN2C(=O)c3cccc4cccc(c34)C2=O)CC1 (stereo not drawn)	bCat KO growth 2.4, HCT116 PTEN-null 3.7 (no result: H69AR growth 86K, Lung fibro prol, HUVEC prolif 384)
O=C(COC(=O)CN1C(=O)C2CCCCC2C1=O)NC1CCS(=O)(=O)C1 (stereo not drawn)	none (no result: H69AR growth 86K, Lung fibro prol, HUVEC prolif 384)
Cc1nc2nc(C)c(CCC(=O)NCc3ccc4c(c3)OCO4)c(C)n2n1	H69AR growth 86K 26
Fc1cccc(Cl)c1Cn1nnc(-c2ccc3c(c2)OCO3)n1	none
CCOC(=O)c1nnc(-c2ccccc2)nc1Oc1ccc(Cl)cc1	none (no result: H69AR growth 86K, Lung fibro prol, HUVEC prolif 384)
O=C(C(Cl)Cl)N1c2ccccc2OCC1c1ccccc1 (stereo not drawn)	none (no result: H69AR growth 86K, Lung fibro prol, HUVEC prolif 384)
C=CCn1c(NC(=O)c2ccccc2)c(C#N)c2nc3ccccc3nc21	none (no result: bCat KO growth, HCT116 PTEN-null)
CCN1CCN(C(=S)Nc2cccc([N+](=O)[O-])c2)CC1	none (no result: H69AR growth 86K, Lung fibro prol, HUVEC prolif 384)
CCOC(=O)c1[nH]c2ccc(F)cc2c1NC(=O)C(C)N1CCc2cc(OC)c(OC)cc2C1 (stereo not drawn)	H69AR growth 86K 2.4
O=C(c1cn(-c2ccccc2)nc1-c1ccncc1)n1nnc2ccccc21	H69AR growth 86K 8.1 (no result: Lung fibro prol, bCat KO growth, HCT116 PTEN-null)
COc1ccc(C(=O)Nc2cccc(-c3nnc(-c4ccco4)o3)c2)cc1	H69AR growth 86K 24
O=C1C(=O)c2ccc(-c3ccccc3)cc2-c2ccccc21	H69AR growth 86K 1.5, Lung fibro prol 2.7, bCat KO growth 0.1, HCT116 PTEN-null 0.1, HUVEC prolif 384 2.2
COc1ccc(C(C(=O)NC2CCCC2)N(C(=O)c2snc(-c3ccc(F)cc3)c2N)c2ccc(OC)cc2)cc1 (stereo not drawn)	none (no result: H69AR growth 86K, Lung fibro prol, HUVEC prolif 384)
CCCS(=O)(=O)N1CCC(C(=O)NCCN(C)Cc2ccccc2)CC1	none
CCCCCn1c(N)c(-c2nc3ccccc3s2)c2c([N+](=O)[O-])nn(C)c(=O)c21	H69AR growth 86K 15
Nc1ccc2nc(-c3ccc(N)c(Cl)c3)[nH]c2c1	none
N#CC1=C(N)C(C#N)(C#N)[C@H](c2c(F)cccc2F)[C@H]2CC3(CC=C12)OCCO3	H69AR growth 86K 3.0
Cc1ncsc1C(=O)N1N=C2/C(=C/c3ccccc3)CCCC2C1c1ccccc1 (stereo not drawn)	none (no result: H69AR growth 86K, Lung fibro prol, HUVEC prolif 384)
N#C/C(=C/c1ccc(Br)o1)C(N)=O	H69AR growth 86K 33
CCn1cc(Cl)c(C(=O)N2N=C3/C(=C/c4cccs4)CCCC3C2c2cccs2)n1 (stereo not drawn)	H69AR growth 86K 38
CCOc1ccccc1CNC(=O)c1ccc(Sc2ccc(Cl)cc2)c(NC(C)=O)c1	none (no result: H69AR growth 86K, Lung fibro prol, HUVEC prolif 384)
Cc1ccccc1CSCC(=O)N1CCN(c2ccccc2)CC1	none (no result: H69AR growth 86K, Lung fibro prol, HUVEC prolif 384)
COC(=O)c1cccc(NS(=O)(=O)c2ccc(OC)c(OC)c2)c1C	none
COc1ccc(Nc2ncnc3ccccc23)c(OC)c1	none
COc1ccc(CNC(=O)c2cc3c(=O)n4ccccc4nc3n(Cc3cccnc3)c2=N)cc1	H69AR growth 86K 27
Cc1ccc(C(=O)CSC2=C(C#N)C(c3ccco3)C3=C(CC(C)(C)CC3=O)N2)cc1 (stereo not drawn)	none
COc1ccc(NC(=S)NC(NC(=O)c2cccc(Cl)c2)C(Cl)(Cl)Cl)c([N+](=O)[O-])c1 (stereo not drawn)	H69AR growth 86K 2.9, HUVEC prolif 384 12.2
Cc1ccc2[nH]ccc(=O)c2c1	none (no result: H69AR growth 86K, Lung fibro prol, HUVEC prolif 384)
O=S(=O)(NCC1CCCO1)c1ccc(S(=O)(=O)N(Cc2ccccc2F)C2CCCCC2)cc1 (stereo not drawn)	none (no result: bCat KO growth, HCT116 PTEN-null)
CC1CC(C)CN(c2ccc(C(=O)NCc3ccc4c(c3)OCO4)cc2[N+](=O)[O-])C1 (stereo not drawn)	none (no result: H69AR growth 86K, Lung fibro prol, HUVEC prolif 384)
O=C(CSCc1cccc(Br)c1)N1CCOCC1	none
COc1ccc(C(NC(=O)c2c(F)c(F)c(F)c(F)c2F)c2ccccc2)cc1 (stereo not drawn)	bCat KO growth 1.3, HCT116 PTEN-null 1.7 (no result: H69AR growth 86K, Lung fibro prol, HUVEC prolif 384)
O=C(Nc1ccc(Cl)c([N+](=O)[O-])c1)C(Sc1ccccc1)c1ccccc1 (stereo not drawn)	bCat KO growth 3.6, HCT116 PTEN-null 3.2 (no result: H69AR growth 86K, Lung fibro prol, HUVEC prolif 384)
Cc1nn(C)c(C)c1NC(=O)CSc1nc(-c2ccccc2Cl)nc2c1cnn2-c1ccccc1	H69AR growth 86K 30
Nc1nonc1NC(=O)NN=C1CCCCC1	none (no result: H69AR growth 86K, Lung fibro prol, HUVEC prolif 384)
Cc1cc(CCCCCCCCc2cc(C)cc(=O)o2)oc(=O)c1	none (no result: H69AR growth 86K, Lung fibro prol, HUVEC prolif 384)
CCOc1ccccc1C(=O)N[C@H](C(=O)OCc1cc([N+](=O)[O-])cc2c1OCOC2)C(C)C	none (no result: H69AR growth 86K, Lung fibro prol, HUVEC prolif 384)
CCOC(=O)c1[nH]c2ccc(OC)cc2c1NC(=O)c1nonc1C	none
CC1CCc2c(sc(Nc3nc4c(F)cccc4s3)c2C(N)=O)C1 (stereo not drawn)	none (no result: H69AR growth 86K, Lung fibro prol, HUVEC prolif 384)
COc1cc(-c2nnn(CC(=O)N3CCOCC3)n2)cc(OC)c1OC	none
Cc1cc(/C=C2/SC(=O)NC2=O)c(C)n1-c1ccc(N2CCOCC2)cc1	none (no result: H69AR growth 86K, Lung fibro prol, HUVEC prolif 384)
Cc1ccc(C(=O)COC(=O)c2ccccc2NC(=O)c2ccccc2)cc1[N+](=O)[O-]	none (no result: H69AR growth 86K, Lung fibro prol, HUVEC prolif 384)
CN1CCN(CCCNc2nc3ccccc3c3nc(-c4ccccc4)nn23)CC1	H69AR growth 86K 28 (no result: bCat KO growth, HCT116 PTEN-null)
CCOC(=O)c1[nH]c2cc(OC)c(OC)cc2c1NC(=O)c1ccc2c(c1)OCO2	H69AR growth 86K 26
COc1ccc(NS(=O)(=O)c2cc([N+](=O)[O-])ccc2N/N=C\c2c(C)[nH]c3ccccc23)cc1	HCT116 PTEN-null 3.8 (no result: H69AR growth 86K, Lung fibro prol, HUVEC prolif 384)
